# A selection: hits, their analogues and other compounds. The true share with any hit is near 3%.
# Myeloid diff 2 – induction of myeloid progenitor differentiation, primary screen, cell-based, flow cytometry, MLPCN library. ER-HoxA9 myeloid progenitors, lysozyme-GFP differentiation. calls only at 10 µM. actives 1% (n = 360,000);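 active = normalized GFP-positive differentiation at or above the plate's own cutoff, the solvent-only control mean plus 3 SD; inconclusive = no clear call, values can overlap the other calls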;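 note: cells exposed to compound for four days before flow analysis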
# Cardio protect – cardioprotection against H2O2-induced cell death, primary screen, uHTS, H9c2 cells, ATPLite luminescence | H9c2 cardiomyocytes, H2O2 injury protection, 2 h | actives 0.63% (n = 360,000) | protection from H2O2 cell death, % at 20 µM | AID 588492, 2011;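 active = compounds giving at least 50% protection of heart cells from peroxide-induced death in the single-dose screen, raw or plate-pattern-corrected value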;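 note: 0% = DMSO wells with peroxide and 100% = DMSO wells without peroxide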
# Exocytosis inh – LAMP-1 surface exposure blockers, TALL-104 cells – cell-based, flow cytometry, MLPCN library, primary screen; TALL-104 LAMP-1 surface exposure; cells stimulated with thapsigargin and PMA; inhibition, % at 10 µM; actives 0.66% (n = 360,000); AID 651702, 2012;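 active = inhibition above about 55%, limit read from the data; inconclusive = no clear call, values can overlap the other calls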
# SENP1 FRET inh – human SENP1 catalytic domain inhibitors, primary screen, biochemical, FRET, uHTS | Sentrin-specific protease 1 (Homo sapiens), Q9P0U3 | recombinant SENP1 catalytic domain, CyPet-SUMO1-YPet FRET cleavage | inhibition, % at 10 µM | actives 0.21% (n = 360,000);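 active = inhibition at least 30% at 10 µM, raw YFP signal under a set limit, fluorescence ratio 0.5 to 1.5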;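 note: 0% = enzyme with DMSO and 100% = no enzyme wells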
#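 Assay system – human recombinant His6-tagged SENP1 catalytic domain enzyme · Input – SENP1 enzyme, 20 pM final · Buffer or medium – Tris pH 8 buffer plus EDTA, NaCl, BME, BSA, NP40, catalase · Schedule – 50 min reaction at room temperature · Technique – FRET read of cyan and yellow fluorescence · Control set – no-enzyme wells low, DMSO-plus-enzyme wells high control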
# HNF4A DNA FP – change in binding of human HNF4A to DNA, primary screen, biochemical, fluorescence polarization, FITC-DNA; Hepatocyte nuclear factor 4-alpha (Homo sapiens), P41235; 1 h; activity change, % at 10 µM; actives 0.3% (n = 360,000); AID 1224865, 2016; in the data active = activity change above about 30%, passing the limit was not always enough
# Target sequence (P41235 whole entry, looked up): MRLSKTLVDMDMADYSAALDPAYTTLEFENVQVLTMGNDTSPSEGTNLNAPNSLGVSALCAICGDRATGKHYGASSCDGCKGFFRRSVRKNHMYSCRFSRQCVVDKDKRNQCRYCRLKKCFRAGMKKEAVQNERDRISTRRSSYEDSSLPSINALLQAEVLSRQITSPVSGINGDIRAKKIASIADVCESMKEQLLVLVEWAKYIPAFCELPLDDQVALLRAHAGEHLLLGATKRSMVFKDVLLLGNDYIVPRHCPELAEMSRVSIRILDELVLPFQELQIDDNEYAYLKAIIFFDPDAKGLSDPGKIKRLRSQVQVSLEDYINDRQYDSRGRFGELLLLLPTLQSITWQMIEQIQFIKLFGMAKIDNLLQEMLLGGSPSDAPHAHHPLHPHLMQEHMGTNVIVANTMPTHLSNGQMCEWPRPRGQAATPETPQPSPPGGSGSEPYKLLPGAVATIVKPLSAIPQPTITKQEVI
# DSG3 Ab inh – inhibitors of pemphigus antibody binding to DSG3, primary screen, biochemical, bead-based, flow cytometry, scFv-GFP | Desmoglein-3 (Homo sapiens), P32926 | DSG3-coupled beads, scFv-anti-DSG3-GFP binding; hits give low values | binding (percent of control), % at 10 µM | actives 0.48% (n = 310,000) | AID 588358, 2011;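 active = binding more than 3 SD below its plate's average and above zero; inconclusive = below that plate limit but binding exactly zero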;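 note: hits lower antibody fragment binding to DSG3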
# Numbers without * were called inactive; i = inactive; ? = inconclusive; . = not tested or not shown; + = active, no number.
SMILES,Myeloid diff 2,Cardio protect,Exocytosis inh,SENP1 FRET inh,HNF4A DNA FP,DSG3 Ab inh
COc1cc(Cl)c(C)cc1NC(=O)CN(C)C1CCS(=O)(=O)C1 (centres undefined),i,-2.2,-3.1,-1.4,0.5,102.7
CCN1CCCC1CNC(=O)c1cc2c(-c3ccc(Cl)cc3)nn(C)c2s1 (centres undefined),i,6.8,1.9,4.5,1.0,117.6
CCCCCCCCSc1nnc(-c2ccc(OC)cc2)o1,i,-23.8,-0.7,0.3,1.4,.
COc1ccccc1CNc1ccc2c(c1)CCC2,+,8.0,-3.4,-45.6,13.6,221.5
O=C(c1cnn(-c2nc3ccccc3s2)c1)c1ccccc1O,i,-0.6,5.0,3.5,-4.0,8.3*
O=C(NCc1cc(C(F)(F)F)ccc1Cl)c1cccc2c1C(=O)c1ccc(N3CCOCC3)cc1S2(=O)=O,+,-17.0,-12.8,-29.7,25.4,104.0
CN1/C(=C\C=C2/SC(=S)NC2=O)C(C)(C)c2ccccc21,+,-24.8,4.5,39.1,-3.9,114.7
Cc1nc(NC(=O)/C=C/c2ccco2)sc1C,?,-0.6,-4.8,-0.5,-0.2,-3.5*
COc1ccc2cc(C(=O)C3CCCN(C(=O)c4cncs4)C3)ccc2c1 (centres undefined),i,-1.2,-3.0,-0.8,0.5,100.1
Cc1noc(/C=C/c2ccco2)c1S(=O)(=O)N1CCC(C(=O)NC(C)c2ccccc2)CC1 (centres undefined),+,4.6,3.5,-0.4,21.3,103.3
C=CCN=c1scc(-c2ccc(F)cc2)n1/N=C/c1ccccn1,i,-9.2,0.3,-39.3,-5.5,90.7
O=C(OCc1nnc(-c2ccccc2)o1)c1cc([N+](=O)[O-])ccc1Cl,i,4.4,-3.7,-0.1,1.6,70.9*
CC1(O)CC2CC1C(C(=O)O)C2C(=O)O (centres undefined),i,12.8,6.1,-1.0,-8.6,98.7
Nc1ccc2c(c1)C(=O)N(CCCCCC(=O)O)C2,i,5.4,0.3,1.4,-0.7,95.8
O=C(CSc1ccc2ccccc2c1)NCCc1ccc(O)c(O)c1,i,79.8*,-4.1,0.3,-1.3,.
Cc1ccc(Cc2c(-c3ccc(F)cc3)nc3c(C)cc(Br)cn23)cc1,i,-9.1,0.3,40.5*,3.6,.
O=C(Cn1[nH]c(=O)c2ccccc2c1=O)OCC(=O)N1CCCc2ccccc21,i,85.6*,-0.7,-0.7,-0.8,99.4
CS(=O)(=O)N(CC(=O)Nc1ccc(S(=O)(=O)N2CCOCC2)cc1)c1cccc(F)c1,i,-0.2,0.9,1.5,0.3,91.2
CCN(CC)c1ccc(/C=N/NC(=O)c2ccc3nc[nH]c3c2)c(O)c1,+,40.4,66.9*,-102.0,2.2,99.1
Cc1ccc(Cn2cc(/C=N/Nc3ccc([N+](=O)[O-])cn3)c3ccccc32)cc1,+,11.4,-2.8,-22.8,53.7*,108.3
CCC/C(C#Cc1cc(OC)cc(OC)c1)=C1/c2ccccc2C(=O)N1c1ccccc1,i,1.1,1.2,-7.6,-0.2,.
Cc1cccc(C(=O)Nc2ccc(C(=O)N/N=C/c3cccnc3)cc2)c1,i,-2.6,-1.1,2.4,-2.7,.
CCCCCCCCCCOC(=O)Cn1c(COc2ccc(Cl)cc2)[n+](C)c2ccccc21,i,-19.6,34.9,0.8,12.9,108.5
COc1ccc2[nH]c(C)c(CCNC(=S)Nc3cc(C)cc(C)c3)c2c1,i,-6.4,3.5,-0.3,1.2,81.6
N#Cc1c(N)nc2c3c(sc(=N)c2c1N)NC(=O)CC3c1ccccc1 (centres undefined),i,16.2,-0.7,-19.4,7.2,.
